Experimental findings from ChEMBL document CHEMBL2385045, “Discovery of novel 4-(2-fluorophenoxy)quinoline derivatives bearing 4-oxo-1,4-dihydrocinnoline-3-carboxamide moiety as c-Met kinase inhibitors” (Bioorg Med Chem, 2013) are described below.

For one assay, the system named is A549. The experiment in a line: Cytotoxicity against c-Met-dependent human A549 cells assessed as growth inhibition after 72 hrs by MTT assay. The note with it: A549, 72 h.
Assay [1] is described as follows: Cytotoxicity against c-Met-independent human H460 cells assessed as growth inhibition after 72 hrs by MTT assay. The note with it: NCI-H460, 72 h.
The next assay deals with HT-29. Briefly: Cytotoxicity against c-Met-dependent human HT-29 cells assessed as growth inhibition after 72 hrs by MTT assay. As to conditions: HT-29, 72 h.
The subject of the next assay is MKN-45. Briefly: Cytotoxicity against c-Met-dependent human MKN45 cells assessed as growth inhibition after 72 hrs by MTT assay. The note with it: MKN-45, 72 h.
Assay [2] in a line: Cytotoxicity against c-Met-dependent human U87MG cells assessed as growth inhibition after 72 hrs by MTT assay. In kind it is functional, cell-based, U-87MG ATCC. The note with it: U-87 MG. The procedure, abridged:
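Cells grown in MEM with 10% FBS. About 4×10³ cells/well were seeded and incubated 24 h at 37 °C, 5% CO₂, then exposed to compound for 72 h. MTT was added (terminal 5 µg/mL) for 4 h at 37 °C, and formazan was dissolved in DMSO. IC50 is the mean of three determinations.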

Molecules are shown by their SMILES.

`COc1cc2c(Oc3ccc(NC(=O)c4nn(-c5ccc(F)cc5Br)c5ccccc5c4=O)cc3F)ccnc2cc1OCCCN1CCCC1`: the IC50 in the assay on A549 amounted to 1.03 µM; in assay [1], 3.65 µM; in the assay with HT-29 it was 2.91 µM; in the assay on MKN-45, 1.72 µM.

As to `COc1cc2c(Oc3ccc(NC(=O)c4nn(-c5ccccc5Cl)c5cc(F)ccc5c4=O)cc3F)ccnc2cc1OCCCN1CCCCC1`, the IC50 in the assay with A549 is 1.82 µM; in assay [1], 1.51 µM; in the assay with HT-29 it was 2.47 µM; in the assay with MKN-45, 1.62 µM.

On to `COc1cc2c(Oc3ccc(NC(=O)c4nn(-c5ccc(C)cc5)c5ccccc5c4=O)cc3F)ccnc2cc1OCCCN1CCOCC1`, for which the IC50 with A549 came out at 1.1 µM; in assay [1], 2.1 µM; in the assay on HT-29 it was 3.2 µM; in the assay on MKN-45, 0.68 µM; in assay [2] it was 1.97 µM.

For `COc1cc2c(Oc3ccc(NC(=O)c4nn(-c5ccccc5Cl)c5cc(F)ccc5c4=O)cc3F)ccnc2cc1OCCCN1CCC(C)CC1`, the IC50 with A549 is 1.05 µM; in assay [1], 1.25 µM; with HT-29, 1.37 µM; in the assay on MKN-45, 1.56 µM.

For `COc1cc2c(Oc3ccc(NC(=O)c4nn(-c5cc(C(F)(F)F)ccc5Cl)c5ccccc5c4=O)cc3F)ccnc2cc1OCCCN1CCCC1`, the half-inhibitory concentration (IC50) is 0.2 µM in the assay with A549; 0.61 µM in assay [1]; 1.12 µM with HT-29; 0.17 µM in the assay on MKN-45; 1.42 µM in assay [2].

As for `COc1cc2c(Oc3ccc(NC(=O)c4nn(-c5ccccc5F)c5cc(F)ccc5c4=O)cc3F)ccnc2cc1OCCCN1CCCCC1`, the IC50 came out at 3.27 µM with A549, 3.28 µM in assay [1], 5.07 µM with HT-29 and 2.79 µM in the assay on MKN-45.

With `COc1cc2c(Oc3ccc(NC(=O)c4nn(-c5cc(C)ccc5C)c5ccccc5c4=O)cc3F)ccnc2cc1OCCCN1CCCC1`, the IC50 was determined as 1.15 µM with A549; 2.03 µM in assay [1]; 3.05 µM in the assay with HT-29; 0.42 µM in the assay on MKN-45; 2.47 µM in assay [2].

Take `COc1cc2c(Oc3ccc(NC(=O)c4nn(-c5cc(C)ccc5C)c5ccccc5c4=O)cc3F)ccnc2cc1OCCCN1CCOCC1`: the IC50 amounted to 0.75 µM in the assay on A549; 0.59 µM in assay [1]; 1.15 µM with HT-29; 0.03 µM in the assay on MKN-45; 1.36 µM in assay [2].

Regarding `COc1cc2c(Oc3ccc(NC(=O)c4nn(-c5cccc(C(F)(F)F)c5)c5ccccc5c4=O)cc3F)ccnc2cc1OCCCN1CCC(C)CC1`, the IC50 with A549 came out at 0.21 µM; in assay [1], 0.55 µM; with HT-29, 1.02 µM; in the assay on MKN-45, 0.16 µM; in assay [2], 0.73 µM.

Take `COc1cc2c(Oc3ccc(NC(=O)c4nn(-c5c(Cl)cccc5Cl)c5ccccc5c4=O)cc3F)ccnc2cc1OCCCN1CCCCC1`: the IC50 was determined as 0.41 µM with A549; 0.77 µM in assay [1]; 1.15 µM in the assay on HT-29; 0.39 µM with MKN-45; 1.36 µM in assay [2].

In the case of `COc1cc2c(Oc3ccc(NC(=O)c4nn(-c5ccc(C)cc5C)c5ccccc5c4=O)cc3F)ccnc2cc1OCCCN1CCCCC1`, the IC50 is 1.28 µM with A549, 1.57 µM in assay [1], 3.56 µM with HT-29 and 1.85 µM in the assay with MKN-45.

In the case of `COc1cc2c(Oc3ccc(NC(=O)c4nn(-c5ccc(Cl)cc5Cl)c5ccccc5c4=O)cc3F)ccnc2cc1OCCCN1CCCCC1`, the IC50 in the assay on A549 was found to be 0.47 µM; in assay [1] it was 1.03 µM; with HT-29 it was 0.99 µM; in the assay on MKN-45, 0.59 µM.

For the molecule `COc1cc2c(Oc3ccc(NC(=O)c4nn(-c5ccccc5F)c5cc(F)ccc5c4=O)cc3F)ccnc2cc1OCCCN1CCOCC1`, the IC50 came out at 2.04 µM with A549, 2.25 µM in assay [1], 2.95 µM in the assay with HT-29 and 1.54 µM in the assay on MKN-45.

For the molecule `COc1cc2c(Oc3ccc(NC(=O)c4nn(-c5ccc(C)cc5)c5ccccc5c4=O)cc3F)ccnc2cc1OCCCN1CCC(C)CC1`, the IC50 amounted to 1.05 µM in the assay with A549, 1.99 µM in assay [1], 2.85 µM with HT-29 and 1.22 µM in the assay with MKN-45.
